Compound activity from PubChem.
MLL AF4-AF9 inh: inhibitors of AF4 peptide binding to AF9, primary screen, biochemical, AlphaScreen, biotin-AF4 peptide, FLAG-AF9, single point | hit rate 0.47% among 350,000 | AID 651704, 2012 | Protein AF-9 (Homo sapiens), P42568 | inhibition, % at 10 µM;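 active means every replicate reaching a set inhibition limit, whatever the replicate mean, cut at about 25% in these data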;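 further: 0% = plate neutral control median and 100% = total signal loss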
FN deposit inh: inhibitors of fibronectin matrix deposition, primary screen, AH1F cells, Alexa488-fibronectin fluorescence, plate reader; AH1F fibroblasts, overnight; inhibition, % at 12.6 µM; hit rate 0.086% among 350,000; AID 743247, 2014;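 active means mean inhibition across replicates of 30% or more, regardless of how many single replicates reach that level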;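 further: positive control wells lacked labelled fibronectin entirely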
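Test system: AH1F fibroblast monolayer depositing Alexa488-labelled fibronectin into matrix. Input: 10000 cells per well. Technique: fluorescence, ex 485 nm, em 525 nm. Buffer or medium: DMEM plus 2% serum, read in PBS. Timing: 1 h cell adhesion before compound, then overnight fibronectin incubation. Compound: single dose, pinned. Read-out basis: inhibition from reduced deposited-fibronectin fluorescence.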
ERp5 block: inhibitors of ERp5-driven insulin aggregation, primary screen, biochemical, turbidity, absorbance 650 nm, single point; Protein disulfide-isomerase A6 (Homo sapiens), Q15084; 90 min; inhibition, % at 9.99 µM; hit rate 0.05% among 350,000; AID 651711, 2012;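 active means mean replicate inhibition above about 25%, with every replicate also reaching it, limit read from the data, passing the limit was not always enough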
Target sequence (Q15084 whole entry, looked up): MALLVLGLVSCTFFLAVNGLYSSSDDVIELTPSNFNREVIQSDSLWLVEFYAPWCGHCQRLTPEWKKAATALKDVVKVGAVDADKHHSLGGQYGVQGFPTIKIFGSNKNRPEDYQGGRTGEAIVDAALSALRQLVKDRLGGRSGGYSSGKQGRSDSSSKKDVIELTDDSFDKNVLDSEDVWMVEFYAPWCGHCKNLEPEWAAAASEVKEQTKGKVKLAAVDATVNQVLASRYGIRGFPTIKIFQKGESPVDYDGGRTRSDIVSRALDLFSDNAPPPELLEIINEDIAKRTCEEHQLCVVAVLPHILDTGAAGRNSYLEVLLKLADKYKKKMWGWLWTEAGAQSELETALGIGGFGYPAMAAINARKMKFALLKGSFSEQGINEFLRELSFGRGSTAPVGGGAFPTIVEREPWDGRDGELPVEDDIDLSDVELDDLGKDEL
PDI turbidity: inhibitors of human PDI, primary screen, biochemical, turbidity, single point, plate reader; Protein disulfide-isomerase (Homo sapiens), P07237; PDI insulin aggregation turbidity, A650, 90 min; inhibition, % at 10 µM; hit rate 0.052% among 350,000;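 active means mean inhibition across replicates of 30% or more, whatever share of single replicates reach that level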
SIRT5 inh: SIRT5 desuccinylase inhibitors, primary screen, biochemical, fluorescence imaging, single point, set 5; Purified SirT5, succinyl-peptide AMC, trypsin-coupled fluorescence; AID 652115, 2013; hit rate 1.1% among 330,000; inhibition, % at 15 µM; NAD-dependent protein deacylase sirtuin-5, mitochondrial (Homo sapiens), Q9NXA8; in the data active means inhibition above about 15%
* marks the source's active call; other numbers are inactive results; . = no result given; ! = not confirmed by another sample. A selection: hits, their analogues and other compounds. The true share with any hit is near 1.3%.

SMILES	MLL AF4-AF9 inh	FN deposit inh	ERp5 block	PDI turbidity	SIRT5 inh
O=C(O)c1c(C(=O)N2N=C3/C(=C/c4ccccc4)CCCC3C2c2ccccc2)cccc1[N+](=O)[O-] (stereo unspecified)	-8	-7	0	-2	5
C[C@@H]1CN([C@H](C)CO)C(=O)c2cc(NS(=O)(=O)c3ccc(Cl)cc3)ccc2O[C@@H](C)CCCCO[C@H]1CN(C)C(=O)Nc1ccc(C(F)(F)F)cc1	-1	.	2	.	22*
C[C@H]1CN([C@@H](C)CO)S(=O)(=O)c2ccc(/C=C/c3ccccc3)cc2O[C@H]1CN(C)Cc1ccc(C(=O)O)cc1	10	.	3	.	19*
Nc1c(C(=O)OCC(=O)NCc2ccccc2)[nH]c(=O)[nH]c1=O	38*	-8	1	4	-3
CCN(CC)S(=O)(=O)c1cc(NC(=O)c2ccc(-n3cncn3)c([N+](=O)[O-])c2)ccc1C	4	-7	25*	-5	2
O=C(NN1C(=O)/C(=C/C=C/c2ccco2)SC1=S)c1ccccc1O	3	-1	1	8	46*
O=[N+]([O-])c1ccc2nc(C(O)C(O)c3nc4ccc([N+](=O)[O-])cc4[nH]3)[nH]c2c1 (stereo unspecified)	-1	6	-2	2	100*
C[C@@H]1CCCCO[C@H](CN(C)Cc2ccc(C(=O)O)cc2)[C@H](C)CN([C@H](C)CO)C(=O)c2cc(NS(C)(=O)=O)ccc2O1	-3	.	-1	.	2
CC(C)OC(=O)N(C)C[C@@H]1OCc2cn(nn2)CCCC(=O)N([C@H](C)CO)C[C@H]1C	1	-2	-3	7	27*
O=C(O)CCCCCCC(=O)Nc1ccc(C2OC(CSc3ccncc3)CC(c3ccccc3)O2)cc1 (stereo unspecified)	1	.	-3	.	1
CCOC(=O)C1Nc2ccc(C(F)(F)F)cc2C2c3ccccc3CC12 (stereo unspecified)	1	-5	9	0	.
O=C1NC(=O)/C(=C/c2ccc(-c3cc(C(=O)O)ccc3Cl)o2)S1	-4	-3	1	-2	26*
C[C@@H]1CN([C@H](C)CO)S(=O)(=O)c2ccc(C#CC(C)(C)O)cc2O[C@H]1CN(C)Cc1ccccc1	2	12	8	.	2
Cc1cc(/C=N/NC(N)=S)c(C)n1-c1ccc(Cl)c(Cl)c1	4	-10	1	4	-3
C[C@@H]1CN([C@@H](C)CO)C(=O)c2cc(NS(=O)(=O)c3ccccc3)ccc2O[C@H]1CN(C)Cc1ccc(-c2ccccc2)cc1	-2	.	-6	.	12
COc1ccccc1-c1cccc(-c2nc(C(=O)Nc3nccs3)cc3c2[C@H](CCO)N(C(=O)CC2CC2)C3)c1	-2	-12	-1	.	4
Cc1ccc(S(=O)(=O)N[C@H]2CC[C@H](CCNC(=O)c3ccc4c(c3)OCO4)O[C@H]2CO)cc1	-1	.	-1	.	103*
C[C@H](CO)N1C[C@H](C)[C@H](CN(C)Cc2ccccc2)Oc2c(NC(=O)c3nc4ccccc4s3)cccc2C1=O	15	.	-8	.	1
COc1ccccc1S(=O)(=O)N(C)C[C@@H]1Oc2cc(C#CCC(C)C)ccc2S(=O)(=O)N([C@H](C)CO)C[C@@H]1C	2	-4	-9	-1	23*!
CN1C(=O)c2cc(NC(=O)C3CCCCC3)ccc2OC[C@@H]2O[C@@H](CC(=O)NC3CCCC3)CC[C@H]21	-2	-11	31*	.	0
O=C1c2c(O)cc(O)cc2O[C@H](c2ccc(O)c(O)c2)[C@H]1O	-24	-4	-1	7	8
O=C(Nc1cccc(Br)c1)c1ccc(CSc2ccccc2)cc1	-18	18	-3	-1	24*
Cc1cccc(N2CCN(C(=O)c3ccc4nc[nH]c4c3)CC2)c1C	-27	1	-1	-2	31*
COc1ccc2c3c([nH]c2c1)[C@@H](CO)N(C(=O)CN(C)C)CC31CCN(Cc2ccccc2Cl)CC1	30*	.	0	.	6
Cc1ccc(C)c(N2CCN(C(=O)c3cc4ccccc4oc3=O)CC2)c1	-2	5	-6	.	6
C[C@@H]1CCCCO[C@H](CN(C)S(C)(=O)=O)[C@@H](C)CN([C@H](C)CO)C(=O)c2cc(NC(=O)Nc3ccc(F)cc3)ccc2O1	-1	.	18	.	.
